High-throughput results from PubChem BioAssay.
Only some compounds are listed: those with a hit (about 2.4% of all), similar ones and a draw of the others.
HNF4A DNA FP: change in binding of human HNF4 alpha to DNA | P41235 | HNF4a-FITC DNA binding, fluorescence polarization, 1 h | activity change, % at 10 µM | 360,000 tested, 0.3% active | AID 1224865; in the data active = activity change above about 30%, passing the limit was not always enough
Target sequence (P41235 whole entry, looked up): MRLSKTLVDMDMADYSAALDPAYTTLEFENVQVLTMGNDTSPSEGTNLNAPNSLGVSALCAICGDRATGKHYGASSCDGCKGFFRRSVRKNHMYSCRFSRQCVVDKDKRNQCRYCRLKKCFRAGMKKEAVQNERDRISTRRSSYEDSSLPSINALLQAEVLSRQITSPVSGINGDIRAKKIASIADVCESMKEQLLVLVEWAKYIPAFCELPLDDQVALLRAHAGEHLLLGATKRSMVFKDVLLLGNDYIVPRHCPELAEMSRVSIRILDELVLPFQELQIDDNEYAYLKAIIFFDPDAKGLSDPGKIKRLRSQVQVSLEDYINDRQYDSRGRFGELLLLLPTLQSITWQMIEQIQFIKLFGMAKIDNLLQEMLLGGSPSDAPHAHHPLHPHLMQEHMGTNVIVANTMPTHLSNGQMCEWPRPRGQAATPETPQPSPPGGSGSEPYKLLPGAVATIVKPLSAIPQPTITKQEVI
Rpn11 block: Rpn11 (human) deubiquitinase inhibition | 360,000 tested, 0.59% active | human 26S proteasome, Ub4-pepOG fluorescence polarization; 20S core pre-blocked with epoxomicin | AID 588493 | inhibition, % at 20 µM | O00487;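 active = inhibition at 20 µM, scaled to each plate's controls, above about 33%, limit read from the data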
Target sequence (O00487 whole entry, looked up): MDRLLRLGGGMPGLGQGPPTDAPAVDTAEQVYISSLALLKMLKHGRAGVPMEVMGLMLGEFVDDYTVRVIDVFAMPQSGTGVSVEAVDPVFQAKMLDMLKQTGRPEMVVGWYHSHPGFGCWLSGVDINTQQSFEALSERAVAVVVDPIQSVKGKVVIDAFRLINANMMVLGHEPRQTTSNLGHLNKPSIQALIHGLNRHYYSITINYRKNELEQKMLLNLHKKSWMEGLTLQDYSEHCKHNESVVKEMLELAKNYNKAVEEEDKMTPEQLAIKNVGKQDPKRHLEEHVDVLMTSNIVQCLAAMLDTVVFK
Neddyl block: blocks human cullin neddylation; P61081+Q13564; TR-FRET cullin neddylation, biochemical; inhibition, % at 25 µM; 360,000 tested, 0.58% active; AID 651699; in the data active = inhibition above about 36%
CSN deneddyl inh: CSN deneddylation inhibition; Q92905; Purified CSN, SCF-Nedd8-OG deneddylation, fluorescence polarization; inhibition, % at 12.5 µM; 360,000 tested, 0.38% active;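 active = pattern-corrected inhibition above about 35%, with an unprinted fluorescence ratio check between 0.5 and 1.5, limit read from the data, passing the limit was not always enough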;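 note: 0% = enzyme with substrate and 100% = substrate without enzyme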
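Test system: Human Csn5 produced in HEK293T cells | Compound: 12.5 µM single point | Times: 90 min, room temperature | Signal: Fluorescence polarization readout | Read-out basis: % inhibition of substrate cleavage by Csn5 | Controls: no-enzyme wells high, enzyme-with-substrate wells low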
TbMetRS inhib: blocks T. brucei methionyl-tRNA synthetase activity | inhibition, % at 11.9 µM | 360,000 tested, 0.4% active | AID 624268 | purified T. brucei MetRS, ATP depletion, Kinase-Glo luminescence;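 active = inhibition above a per-plate cutoff of the control wells' mean inhibition plus 3 SD, cut at about 5.5% in these data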;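 note: 0% = DMSO wells median and 100% = median of wells with control inhibitor compound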
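Dosing: 11.9 µM single point; system: parasite MetRS enzyme; technique: luminescence of leftover ATP; times: 15 min enzyme-compound preincubation, 2 h reaction, 10 min detection, 25 °C; replicates: each compound tested once; read-out basis: percent inhibition relative to median high and low control wells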
PREPL inhibitor: inhibits the human prolyl oligopeptidase-like enzyme; inhibition, % at 5.96 µM; 320,000 tested, 0.68% active; recombinant PREPL, fluorescence polarization activity-based probe; Q4J6C6; in the data active = inhibition above about 43%;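 note: 0% = enzyme with DMSO and 100% = wells lacking enzyme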
Rpn11 inh conf: Rpn11 inhibition confirmation, single concentration. inhibition, % at 20 µM. shares compounds with Rpn11 block. purified human 26S proteasome, Ub4-pepOG fluorescence polarization; proteasome pretreated with epoxomicin. 1,900 tested, 29% active
MMP-2 inh: blocks human MMP-2, flagging nonselective RPN11 hits | 1,900 tested, 4% active | inhibition, % at 20 µM | shares compounds with Rpn11 block | AID 602330 | recombinant MMP-2, FRET peptide cleavage fluorescence;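 note: human MMP-2 activated beforehand with APMA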
Thrombin inh: blocks bovine thrombin, flagging nonselective RPN11 hits. shares compounds with Rpn11 block. bovine thrombin cleavage of Ub4-pepOG, fluorescence polarization. inhibition, % at 20 µM. 1,900 tested, 13% active. AID 602333;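 active = mean inhibition at least 40% at 20 µM, or signal 3 deviations below plate average, so some actives read negative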;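 note: plate controls were thrombin with DMSO for no effect and buffer wells lacking thrombin for full effect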
Numbers without * were called inactive; . = no result shown. Cut-off read from the data, not from the text of the source, unless noted: active = inhibition above about 40%; inactive = the rest.

SMILES | HNF4A DNA FP | Rpn11 block | Neddyl block | CSN deneddyl inh | TbMetRS inhib | PREPL inhibitor | Rpn11 inh conf | MMP-2 inh | Thrombin inh
Cc1c(NC(=O)c2ccc(NC(=O)C3CC3)cc2)cccc1C(=O)O | -2.2 | 9.1 | -1.6 | -2.0 | -0.4 | 19.2 | . | . | .
N#Cc1cc(C(=O)c2cc(Br)ccc2O)cn(Cc2ccccc2)c1=O | 17.6 | 49.7* | -22.5 | 7.4 | 0.7 | -76.8 | 12.6 | -0.1 | 18.0
CC(C)=CCC/C(C)=C/CNC(=O)C[C@H]1C[C@H](C(=O)N2CCOCC2)[C@@]2(CCC3CCCC3)c3[nH]c4cc(-c5ccco5)ccc4c3CCN2C1=O | 14.6 | 45.3* | . | 16.6 | -0.1 | . | 1.7 | 15.9 | 9.1
COc1ccc(NC2=Nc3cccc4cccc2c34)cc1 | 14.9 | 49.9* | -34.5 | 18.9 | 0.2 | 14.5 | 23.6 | -27.4 | 10.5
NS(=O)(=O)c1ccc(CCNc2ccccc2[N+](=O)[O-])cc1 | 1.6 | 12.9 | -63.0 | 5.2 | 0.2 | 16.2 | . | . | .
CCOc1c(Br)cc(CNc2ccc(N3CCN(C(C)=O)CC3)cc2)cc1OC | -1.3 | 1.0 | -0.8 | -2.5 | 0.2 | 20.4 | . | . | .
CCCn1c(SCC(=O)N2CCOCC2)nnc1-c1ccncc1 | 5.0 | 0.5 | -2.5 | 2.4 | -0.2 | -7.0 | . | . | .
CC(C)Cc1cc(-c2ccco2)c(C#N)c(N)n1 | 6.0 | 59.7* | 13.8 | 19.3 | -0.2 | 8.3 | -5.7 | -9.3 | -6.3
CCOc1ccccc1-c1cc(C(=O)N/N=C/c2cccnc2)c2ccccc2n1 | 1.7 | 0.2 | 22.1 | -3.0 | 0.7 | 10.8 | . | . | .
Cc1ccc(C(=O)N/N=C/c2c(O)ccc3ccccc23)cn1 | 44.7* | 122.5* | 6.2 | 23.2 | -0.6 | 21.2 | 23.3 | -43.2 | 3.4
O=C(C(=O)N1CCN(C(=O)OCc2ccccc2)CC1)c1cccnc1 | -2.5 | . | -5.7 | 0.7 | -0.8 | . | . | . | .
Cc1ccc(NC(=O)C(C)SCc2nc3sc4c(c3c(=O)[nH]2)CCCC4)nc1 (stereo unspecified) | 13.5 | 55.2* | 29.6 | 7.5 | -0.1 | 13.7 | 48.7* | -18.1 | 24.7
COc1ccc(CCNC(=O)c2cc(S(=O)(=O)N3CCCCC3)c[nH]2)cc1OC | -2.7 | -1.2 | 10.9 | -0.9 | 1.0 | 6.8 | . | . | .
COc1ccccc1/C=C/C=C1N=C(/C=C/c2ccc(Cl)cc2)OC/1=O | 7.0 | 59.7* | 6.1 | 10.5 | -0.6 | 2.8 | 11.3 | -51.6 | 4.3
O=C(Sc1cccc2cccnc12)c1ccccc1Br | 19.0 | 84.7* | 4.0 | 7.9 | -0.2 | -4.3 | 65.0* | -27.8 | -24.2
O=C(Nc1ccnc(=O)[nH]1)c1sc2ccccc2c1Cl | -0.1 | 40.7* | -181.2 | 7.9 | -0.4 | -11.0 | 2.6 | 16.4 | -8.0
Cc1[nH]c2ccccc2c1/C=C/C(=O)c1ccncc1 | 12.9 | 47.0* | -26.4 | 8.5 | 0.2 | -0.6 | 42.1* | -61.1 | 37.0
CSc1ccc(/C=C2\C(=N)N3N=C(CC(=O)N4CCCCC4)SC3=NC2=O)cc1 | 17.2 | 51.7* | -110.9 | 2.4 | -0.2 | -4.4 | 30.3 | 12.5 | 10.6
CCN(CC)C(=O)c1csc(COCCO)n1 | 0.9 | 6.4 | 3.5 | -3.2 | 0.0 | . | . | . | .
O=C(Nc1ccc([N+](=O)[O-])cc1)C(c1ccccc1)c1ccccc1 | -1.8 | -6.6 | -20.1 | 1.3 | -0.1 | . | . | . | .
N#Cc1c(-c2ccco2)cc(-c2ccc(F)cc2)nc1N | 43.5* | 72.9* | . | 27.1 | -0.6 | -50.3 | 49.8* | -1.8 | 38.1
CCCCC1=CC2=CC(=O)C(C)(OC(=O)C3CCCC3)C(=O)C2=CO1 (stereo unspecified) | 20.0 | 41.7* | -1.6 | 28.4 | -0.3 | 1.6 | 45.9* | 3.9 | 28.3
C=CCNc1nc(C(=O)OCC(=O)NCc2cccc(Cl)c2)cs1 | 3.2 | 6.6 | -22.1 | 3.9 | 0.0 | 12.3 | . | . | .
COc1ccc(NC(=O)Cn2nnc(C(=O)Nc3ccc(F)c(Cl)c3)c2N)cc1OC | 3.4 | -3.7 | 10.0 | 3.3 | -1.6 | 1.9 | . | . | .
O=C1C[C@@H]2C(=O)N(c3ccccc3)C(=O)[C@@H]2[C@@H]2CN(S(=O)(=O)c3ccccc3)[C@@H](c3ccccc3)[C@H]12 | 0.3 | 5.1 | -2.8 | -5.2 | 0.0 | . | . | . | .
SMILES | HNF4A DNA FP | Rpn11 block | Neddyl block | CSN deneddyl inh | TbMetRS inhib | PREPL inhibitor | Rpn11 inh conf | MMP-2 inh | Thrombin inh
CC(C)N(Cc1ccccc1)S(=O)(=O)c1ccc(Cl)nc1 | 1.4 | -4.8 | -0.4 | 2.8 | -0.1 | -3.8 | . | . | .
COC(=O)C1=C(C)NC2=C(C(=O)CC(C)(C)C2)C1c1ccccn1 (stereo unspecified) | 1.9 | -3.2 | . | 0.5 | -0.7 | 2.2 | . | . | .
Cc1ccc(S(=O)(=O)Nc2ccc(Cl)cn2)cc1C | 0.4 | -2.7 | 0.5 | 3.0 | 0.8 | 19.6 | . | . | .
CCc1ccccc1OCC(=O)Nc1ccc(N2CCCC2)cc1C | 51.6* | 87.6* | 35.6 | 20.1 | -0.4 | . | 43.4* | -0.5 | 29.6
C[C@@H]1CN([C@@H](C)CO)S(=O)(=O)c2ccc(Br)cc2O[C@@H]1CN(C)S(=O)(=O)c1cn(C)cn1 | -3.6 | -1.0 | -2.3 | -2.7 | -1.2 | . | . | . | .
COCCOC(=O)C1=C(C)NC(=O)NC1c1ccc(-c2cc(Cl)ccc2Cl)o1 (stereo unspecified) | 15.8 | 46.1* | 6.5 | -3.4 | -0.8 | 2.2 | 32.7 | -27.3 | 16.2
CCc1nc2c(OCc3cccc(Cl)c3)cccn2c1N(C)C(=O)c1ccc(OC)cc1 | 3.5 | 8.3 | 1.6 | -7.0 | -0.3 | . | . | . | .
CCCC(=O)N=C1SC2CS(=O)(=O)CC2N1c1ccc(-c2nc3ccc(C)cc3s2)cc1 (stereo unspecified) | 8.0 | 45.6* | -26.3 | -0.4 | 0.1 | 4.0 | 1.5 | -25.0 | -5.1
O=C(O)/C(=C\C(=O)c1ccccc1)Nc1ccccc1 | . | . | . | . | . | 0.1 | . | . | .
O=C(C[C@H]1C[C@H](C(=O)N2CCCCC2)[C@@]2(CCc3ccccc3)c3[nH]c4cc(-c5ccco5)ccc4c3CCN2C1=O)NCCC1=CCCCC1 | 19.6 | 56.5* | . | 14.3 | 0.3 | . | -6.9 | 5.7 | -11.7
COc1ccc(Cl)cc1NC(=O)CCCNC(=O)c1ccc(Cl)cc1 | 7.6 | 136.7* | -6.6 | 3.9 | -0.4 | 19.1 | 7.3 | -0.7 | 3.3
N#Cc1nc(-c2ccc(F)cc2)oc1N1CCN(C(=O)c2ccco2)CC1 | -1.2 | 4.9 | 35.6 | 0.6 | 0.0 | 16.4 | . | . | .
